Data published in ChEMBL document CHEMBL4376840, “Application of Fluorine- and Nitrogen-Walk Approaches: Defining the Structural and Functional Diversity of 2-Phenylindole Class of Cannabinoid 1 Receptor Positive Allosteric Modulators” (J Med Chem, 2020).
Calls of active or inactive are those of the source.

How the values were obtained:
Cannabinoid receptor 1 [1] = biological target: T1, Cannabinoid receptor 1 (Homo sapiens, UniProt P21554); assay: Positive allosteric modulatory activity at human CB1R expressed in CHO-K1 cells assessed as increase in CP55940-induced inhibition of forskolin-stimulated cAMP production after 30 mins in presence of CP55940 at EC20 concentration by hit-hunter cAMP assay; assay type: functional, cell-based
T1 sequence (P21554 whole entry): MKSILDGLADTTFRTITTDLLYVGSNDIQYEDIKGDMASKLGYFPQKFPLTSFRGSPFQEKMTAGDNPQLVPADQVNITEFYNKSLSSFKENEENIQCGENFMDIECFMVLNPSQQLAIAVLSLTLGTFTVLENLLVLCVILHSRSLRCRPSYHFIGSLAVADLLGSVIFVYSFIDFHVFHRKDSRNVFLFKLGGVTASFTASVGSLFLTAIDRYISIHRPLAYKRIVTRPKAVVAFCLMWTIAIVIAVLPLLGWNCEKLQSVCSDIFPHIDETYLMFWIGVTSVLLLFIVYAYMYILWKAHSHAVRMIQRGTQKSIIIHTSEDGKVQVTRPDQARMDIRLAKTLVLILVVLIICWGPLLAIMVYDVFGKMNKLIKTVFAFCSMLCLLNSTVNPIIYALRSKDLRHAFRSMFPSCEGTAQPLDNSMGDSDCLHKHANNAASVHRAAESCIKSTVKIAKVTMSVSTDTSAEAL
In short: (§1)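 Read-out was chemiluminescent cAMP detection, fit with a variable-slope 4-parameter regression. n = 1–3 independent experiments in duplicate.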

Cannabinoid receptor 1 [2] = biological target: T1, Cannabinoid receptor 1; assay: Positive allosteric modulatory activity at human CB1R expressed in CHO-K1 cells assessed as increase in CP55940-induced inhibition of forskolin-stimulated cAMP production after 30 mins in presence of CP55940 at EC20 concentration by hit-hunter cAMP assay relative to control; assay type: functional, cell-based; in short: as §1
[3] = biological target: Cannabinoid receptor 1 (Rattus norvegicus) (UniProt P20272); assay: (§2) Positive allosteric modulatory activity at N-terminal GFP-tagged rat CB1R receptor expressed in HEK293 cells assessed as increase in CP55940-induced inhibition of forskolin-induced cAMP accumulation by measuring Emax for cAMP accumulation at low concentrations of CP55940 at 0.03 microM after 30 mins by TR-FRET assay relative to forskolin; assay type: functional, cell-based
Cannabinoid receptor 1 (Rattus norvegicus), sequence (P20272 whole entry): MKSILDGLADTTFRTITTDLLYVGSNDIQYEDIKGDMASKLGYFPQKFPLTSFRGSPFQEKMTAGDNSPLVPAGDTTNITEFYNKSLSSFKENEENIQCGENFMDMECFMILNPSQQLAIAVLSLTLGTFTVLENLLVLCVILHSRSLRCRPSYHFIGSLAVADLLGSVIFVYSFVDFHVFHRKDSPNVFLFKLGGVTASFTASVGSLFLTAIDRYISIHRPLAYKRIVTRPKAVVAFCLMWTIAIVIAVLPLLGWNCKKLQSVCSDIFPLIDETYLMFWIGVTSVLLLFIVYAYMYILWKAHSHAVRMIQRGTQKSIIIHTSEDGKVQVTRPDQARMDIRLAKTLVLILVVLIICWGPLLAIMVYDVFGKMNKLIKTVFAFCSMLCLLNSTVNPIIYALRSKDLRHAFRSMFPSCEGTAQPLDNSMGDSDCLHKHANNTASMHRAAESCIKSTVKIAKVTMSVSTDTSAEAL

[4] = biological target: Cannabinoid receptor 1 (Rattus norvegicus) (UniProt P20272); assay: as §2, with “concentration” for “concentrations”, “0.1” for “0.03”; assay type: functional, cell-based
[5] = biological target: Cannabinoid receptor 1 (Rattus norvegicus) (UniProt P20272); assay: as §2, with “concentration” for “concentrations”, “0.3” for “0.03”; assay type: functional, cell-based
Cannabinoid receptor 1 [6] = biological target: T1, Cannabinoid receptor 1; assay: Displacement of [3H]CP55940 from human CB1R receptor expressed in CHO cell membranes after 60 mins by liquid scintillation spectrometry analysis
Cannabinoid receptor 1 [7] = biological target: T1, Cannabinoid receptor 1; assay: Positive allosteric modulation activity at human CB1 receptor expressed in CHO cell membranes assessed as increase in [3H]CP55940 binding at 1 uM measured after 90 mins in presence of [35S]GTPgammaS by liquid scintillation analysis; assay type: functional
Cannabinoid receptor 1 [8] = biological target: T1, Cannabinoid receptor 1; assay: Agonist activity at human CB1 receptor expressed in CHO cell membranes assessed as increase in G-protein coupling by measuring [35S]GTPgammaS binding after 90 mins in presence of [35S]GTPgammaS by liquid scintillation analysis relative to control; assay type: functional
In short: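 [35S]GTPγS binding to G protein in membranes from CHO cells stably expressing human CB1R, with test compound given alone. Data fit to a variable-slope 4-parameter nonlinear regression. n = 4–6 independent experiments in duplicate.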

Cannabinoid receptor 1 [9] = biological target: T1, Cannabinoid receptor 1; assay: Allosteric agonist activity at human CB1R expressed in CHO-K1 cells assessed as inhibition of forskolin-induced cAMP accumulation after 90 mins by hit-hunter cAMP assay; assay type: functional, cell-based
In short: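 HitHunter CHO-K1 hCB1R cells (20,000/well) were held overnight in Opti-MEM with 1% FBS. They were then co-treated at 37°C with 10 μM forskolin plus compound alone (0.10 nM – 10 μM) for 90 min. Chemiluminescent cAMP detection followed (two 60-min room-temperature steps). Data as % forskolin, variable-slope 4-parameter fit; Emin is the lower plateau. n ≥ 6, triplicate.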

Cannabinoid receptor 1 [10] = biological target: T1, Cannabinoid receptor 1; assay: Positive allosteric modulatory activity at human CB1R expressed in CHO-K1 cells assessed as increase in CP55940-induced inhibition of forskolin-induced cAMP accumulation by measuring cAMP accumulation at minimal level at higher concentration after 90 mins in presence of 100 nM CP55940 by hit-hunter cAMP assay relative to forskolin; assay type: functional, cell-based
In short: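 Uses the HitHunter CHO-K1 hCB1R cAMP set-up above. […] Data normalized to % forskolin, 4-parameter fit. n ≥ 6, triplicate.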

Cannabinoid receptor 1 [11] = biological target: T1, Cannabinoid receptor 1; assay: Allosteric agonist activity at human CB1R expressed in CHO-K1 cells assessed as increase in beta arrestin2 recruitment after 90 mins by pathhunter beta-arrestin assay; assay type: cell-based
In short: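 PathHunter CHO-K1 hCB1R cells (20,000/well) were held overnight in Opti-MEM with 1% FBS. Compound alone (0.10 nM – 10 μM) was given at 37°C for 90 min, then detection solution for 60 min at room temperature and chemiluminescence was read.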

Cannabinoid receptor 1 [12] = biological target: T1, Cannabinoid receptor 1; assay: Positive allosteric modulatory activity at human CB1R expressed in CHO-K1 cells assessed as increase in CP55940-induced beta arrestin2 recruitment after 90 mins in presence of 100 nM CP55940 by pathhunter beta-arrestin assay; assay type: cell-based
Cannabinoid receptor 1 [13] = biological target: T1, Cannabinoid receptor 1; assay: Positive allosteric modulatory activity at human CB1R expressed in CHO-K1 cells assessed as maximal increase in CP55940-induced beta arrestin2 recruitment after 90 mins in presence of 100 nM CP55940 by pathhunter beta-arrestin assay relative to CP55940; assay type: cell-based
Mus musculus [14] = assay: Effect on contralateral paw withdrawl threshold in CFA-induced mechanical allodynia CD1 mouse model at 0.1 to 30 mg/kg, ip measured every 3 hrs for 2 days post treatment by Von Frey test; assay type: ADME, organism-based; settings: in vivo, 48 h
In short: (§3)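 Mice received CFA injection into one paw. Mechanical paw withdrawal thresholds were measured in the injected (ipsilateral) and contralateral paws after i.p. compound at 0.1, 0.3, 1, 3, 10 or 30 mg/kg, compared with vehicle-treated groups at the same times.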

Mus musculus [15] = assay: Antiallodynic activity against CFA-induced mechanical allodynia CD1 mouse model assessed as increase in ipsilateral paw withdrawal threshold at 3 to 30 mg/kg, ip measured every 3 hrs for 2 days post treatment by Von Frey test; assay type: functional, organism-based; in short: as §3
Mus musculus [16] = assay: Antiallodynic activity against CFA-induced mechanical allodynia CD1 mouse model assessed as effect on ipsilateral paw withdrawal threshold at 0.3 mg/kg, ip measured every 3 hrs for 2 days post treatment by Von Frey test; assay type: functional, organism-based; in short: as §3
Mus musculus [17] = assay: Antiallodynic activity against CFA-induced mechanical allodynia CD1 mouse model assessed as increase in ipsilateral paw withdrawal threshold at 30 mg/kg, ip by Von Frey test; assay type: functional, organism-based; settings: TDE = time-dependent effect
In short: (§4)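 Time course in the CFA model at 30 mg/kg i.p. Ipsilateral and contralateral mechanical paw withdrawal thresholds were followed from 30 min to 4 h post-injection in wild-type and CB1 knockout mice. Compared with vehicle by ANOVA and Bonferroni post hoc tests.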

Mus musculus [18] = assay: Antiallodynic activity against CFA-induced mechanical allodynia CD1 mouse model assessed as increase in ipsilateral paw withdrawal threshold at 30 mg/kg, ip after 30 mins post treatment by Von Frey test; assay type: functional, organism-based; in short: as §4
Mus musculus [19] = assay: Effect on contralateral paw withdrawl threshold in CFA-induced mechanical allodynia CB1 receptor knockout CD1 mouse model at 0.1 to 30 mg/kg, ip measured for 0.5 to 4 hrs by Von Frey test; assay type: ADME, organism-based; settings: in vivo
[20] = Toxicity in C57BL/6 mouse assessed as catalepsy at 0.1 to 10 mg/kg, ip after 5 mins by bar holding assay; assay type: organism-based; settings: in vivo
In short: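 Male C57BL/6 mice were given 0.1 – 10 mg/kg compound or vehicle (1:1:18 ethanol:cremaphor:saline). Catalepsy was assessed at 5 min as % MPE with a 60 sec maximum. n = 5–6.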

[21] = Toxicity in C57BL/6 mouse assessed as effect on hypothermia at 0.1 to 10 mg/kg, ip after 15 mins by thermometric method; assay type: organism-based; settings: in vivo
In short: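 Male C57BL/6 mice were given 0.1 – 10 mg/kg compound or vehicle (1:1:18 ethanol:cremaphor:saline). Body temperature was measured at 15 min and expressed relative to vehicle (100%). n = 5–6.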

Mus musculus [22] = assay: Antinociceptive activity in C57BL/6 mouse at 3 to 10 mg/kg, ip after 20 mins post treatment by warm water tail-flick assay; assay type: functional, organism-based
[23] = human, microsomes, 1 µM

Row | Structure (SMILES) | EC50 (Cannabinoid receptor 1 [1]) | Emax (Cannabinoid receptor 1 [2]) | Emax [3] | Emax [4] | Emax [5] | Ki (Cannabinoid receptor 1 [6]) | Activity (Cannabinoid receptor 1 [7]) | Emax (Cannabinoid receptor 1 [8]) | EC50 (Cannabinoid receptor 1 [9]) | Emin (Cannabinoid receptor 1 [10]) | EC50 (Cannabinoid receptor 1 [11]) | EC50 (Cannabinoid receptor 1 [12]) | Emax (Cannabinoid receptor 1 [13]) | Activity (Mus musculus [14]) | Activity (Mus musculus [15]) | Activity (Mus musculus [16]) | Activity (Mus musculus [17]) | Activity (Mus musculus [18]) | Activity (Mus musculus [19]) | Activity [20] | also measured
1 | O=[N+]([O-])CC(c1ccccc1F)c1c(-c2cccc(F)c2)[nH]c2cc(F)ccc12 (stereo unspecified) | 28 nM | 93% | 58% | 46% | 32% | 88 nM | Active | 81% | 4.3 nM | 9% | 1600 nM | 190 nM | 130% | Non-Toxic | Active | inactive | Tde | Active | Non-Toxic | Non-Toxic | Activity [21]: Non-Toxic; Activity (Mus musculus [22]): Active; CLH [23]: 44.9 µL/min
2 | O=[N+]([O-])CC(c1ccccc1F)c1c(-c2cccc(F)c2)[nH]c2c(F)cccc12 (stereo unspecified) | 9.1 nM | 93% | 63% | 52% | 33% | 94 nM | Active | 84% | 3.9 nM | 10% | > 10000 nM | 3500 nM | 130% | Non-Toxic | Active | inactive | Tde | Active | Non-Toxic | Non-Toxic | Activity [21]: Non-Toxic; Activity (Mus musculus [22]): Active; CLH [23]: 44.4 µL/min
